pIC50: −log10 of the molar value.
Legend:
[1] = target: T1, 3-hydroxy-3-methylglutaryl-coenzyme A reductase (Rattus norvegicus, UniProt P51639); experiment: Inhibition of rat HMG-CoA reductase at 100 mM using 3.7 MBq DL-[3-14C]HMG-CoA
T1 sequence (P51639 whole entry): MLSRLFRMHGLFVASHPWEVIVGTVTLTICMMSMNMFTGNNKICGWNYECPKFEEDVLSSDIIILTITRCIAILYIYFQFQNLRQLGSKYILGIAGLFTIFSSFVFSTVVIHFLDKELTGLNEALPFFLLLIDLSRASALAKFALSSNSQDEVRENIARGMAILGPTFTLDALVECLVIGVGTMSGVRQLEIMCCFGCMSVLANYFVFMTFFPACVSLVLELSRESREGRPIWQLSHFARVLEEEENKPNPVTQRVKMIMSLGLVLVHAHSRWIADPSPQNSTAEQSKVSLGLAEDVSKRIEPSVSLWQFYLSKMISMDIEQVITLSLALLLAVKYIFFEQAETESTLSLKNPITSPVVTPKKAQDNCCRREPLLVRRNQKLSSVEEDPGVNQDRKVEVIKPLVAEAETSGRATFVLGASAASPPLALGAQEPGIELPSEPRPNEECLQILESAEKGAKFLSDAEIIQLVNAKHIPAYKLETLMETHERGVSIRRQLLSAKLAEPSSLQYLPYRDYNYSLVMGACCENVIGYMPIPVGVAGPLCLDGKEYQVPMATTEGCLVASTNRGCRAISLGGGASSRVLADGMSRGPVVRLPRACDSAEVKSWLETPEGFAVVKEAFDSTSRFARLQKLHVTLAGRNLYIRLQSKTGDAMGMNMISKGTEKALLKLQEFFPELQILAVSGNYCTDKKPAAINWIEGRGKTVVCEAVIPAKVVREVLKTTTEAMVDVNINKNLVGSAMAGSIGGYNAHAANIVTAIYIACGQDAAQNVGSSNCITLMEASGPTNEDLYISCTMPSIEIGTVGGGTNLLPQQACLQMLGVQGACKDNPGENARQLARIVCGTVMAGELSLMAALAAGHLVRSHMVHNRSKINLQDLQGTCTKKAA
Outline: (§1)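 Rat HMG-CoA reductase (method A): 3.7 MBq DL-[3-14C]HMG-CoA with 10 mg microsomal protein, 37 °C for 30 min. The reaction was stopped with 2 M HCl and metabolites were converted to mevalonolactone. Products were separated by silica TLC in acetone/benzene (1:1 v/v), and spot radioactivity was read by bioimaging analyzer.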

[2] = target: T1, 3-hydroxy-3-methylglutaryl-coenzyme A reductase; experiment: Inhibition of rat HMG-CoA reductase using 3.7 MBq DL-[3-14C]HMG-CoA; outline: as §1
[3] = target: T1, 3-hydroxy-3-methylglutaryl-coenzyme A reductase; experiment: Inhibition of rat HMG-CoA reductase using 0.37 MBq DL-[3-14C]HMG-CoA
Outline: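 Method B used the lower substrate level, 0.37 MBq DL-[3-14C]HMG-CoA, with rat microsomal fraction (10 mg protein) at 37 °C for 30 min. Stopped with 2 M HCl, with conversion to mevalonolactone. Separation was on silica TLC with acetone/benzene 1:1, and radioactivity per spot was quantified by bioimaging. The IC50 was taken from this readout.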

SMILES	pIC50 [3]	also measured
CCC(CC)(c1ccc(F)cc1)c1ccc(/C=C/[C@@H](O)C[C@@H](O)CC(=O)[O-])cc1.[Na+]	–	IC50 [1]: Not Active
CCC(CC)(c1cccc(F)c1)c1ccc(/C=C/[C@@H](O)C[C@@H](O)CC(=O)O)c(C(C)C)c1	–	pIC50 [2]: 4.04
CC[C@H](C)C(=O)O[C@H]1CCC=C2C=C[C@H](C)[C@H](CC[C@@H]3C[C@@H](O)CC(=O)O3)[C@H]21 [MEVASTATIN]	7.40	–
CCC(CC)(c1ccccc1)c1ccc(/C=C/[C@@H](O)C[C@@H](O)CC(=O)O)c(C(C)C)c1	5.74	–
CCC(CC)(c1ccccc1)c1ccc(/C=C/[C@@H](O)C[C@@H](O)CC(=O)O)c(-c2ccc(F)cc2)c1	6.82	–
